In article PMC5788008 (Current drug discovery technologies, 2017):
≈ marks a conversion by molar mass, not a printed value. Like-named read-outs stand apart in the source and are kept apart here.

Columns and labels:
P. aeruginosa MetRS [1] = biological target: T1, P. aeruginosa MetRS (Pseudomonas aeruginosa, UniProt Q9HYC7)
T1 sequence (Q9HYC7 1-677): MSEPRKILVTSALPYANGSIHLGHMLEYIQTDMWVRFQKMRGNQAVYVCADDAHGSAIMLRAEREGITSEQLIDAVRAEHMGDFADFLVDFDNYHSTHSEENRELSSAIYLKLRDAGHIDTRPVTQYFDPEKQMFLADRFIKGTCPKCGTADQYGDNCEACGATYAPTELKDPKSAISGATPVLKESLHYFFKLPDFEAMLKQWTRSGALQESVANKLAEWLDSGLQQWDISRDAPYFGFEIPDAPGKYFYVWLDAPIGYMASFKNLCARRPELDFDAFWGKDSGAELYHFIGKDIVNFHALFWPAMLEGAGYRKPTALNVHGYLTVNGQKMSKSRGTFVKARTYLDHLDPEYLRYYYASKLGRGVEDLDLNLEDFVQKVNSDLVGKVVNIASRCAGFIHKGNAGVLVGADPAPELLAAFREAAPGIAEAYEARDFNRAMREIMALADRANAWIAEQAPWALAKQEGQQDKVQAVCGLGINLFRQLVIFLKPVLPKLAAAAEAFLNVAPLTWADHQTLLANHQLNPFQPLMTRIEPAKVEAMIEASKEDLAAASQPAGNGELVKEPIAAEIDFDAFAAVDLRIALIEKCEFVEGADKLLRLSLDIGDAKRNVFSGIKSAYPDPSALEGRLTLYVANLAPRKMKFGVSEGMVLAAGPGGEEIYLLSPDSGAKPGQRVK

E. coli MetRS = details: cited from earlier work
P. aeruginosa MetRS [2] = biological target: T1, P. aeruginosa MetRS; assay: tRNA aminoacylation assay in SPA format; assay type: biochemical
S. aureus (ATCC 29213) = assay: MIC, broth microdilution; assay type: cell-based, Staphylococcus aureus
[3] = tested on: P. aeruginosa (hypersensitive); assay: MIC, broth microdilution; assay type: cell-based, Pseudomonas aeruginosa; details: P. aeruginosa hypersensitive strain (ATCC 35151)
In short: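 Broth microdilution per CLSI guideline M7-A7, read as MIC in μg/ml. Hypersensitive strain ATCC 35151 was a gift. Compound stocks were 10 mM in DMSO. Three separate sets of assays were run. MIC QC and culture purity were checked with antibiotics specific to each strain, using Etest QC ranges.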

S. aureus = assay: Time-kill study; assay type: cell-based, Staphylococcus aureus; details: 4×MIC
In short: (§1)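 Time-kill following CLSI document M26-A. Growth media were Haemophilus Test Broth and Trypticase Soy Broth. Cultures with compound were sampled at 0, 2, 4, 6 and 24 h and plated for CFU counts. Controls had no compound but an equal amount of DMSO.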

[4] = tested on: H. influenzae (ATCC 49766); assay: MIC, broth microdilution; assay type: cell-based, Haemophilus influenzae
E. faecalis (ATCC 29212) = assay: MIC, broth microdilution; assay type: cell-based, Enterococcus faecalis
P. aeruginosa MetRS [5] = biological target: T1, P. aeruginosa MetRS; assay: Binding mode; assay type: biochemical; details: for competition with methionine for binding MetRS: 25-300 μM methionine, 2.5 mM ATP; for competition with ATP for binding MetRS: 25-1000 μM ATP, 75 μM methionine
H. influenzae = assay: Time-kill study; assay type: cell-based, Haemophilus influenzae; details: 4×MIC
In short: as §1

[6] = tested on: human embryonic kidney 293 cells (HEK-293); assay: MTT cytotoxicity assay; assay type: cell-based
[7] = substrate: Nc1ncnc2c1ncn2[C@@H]1O[C@H](COP(=O)(O)OP(=O)(O)OP(=O)(O)O)[C@@H](O)[C@H]1O; assay: purified protein, by the assay type; details: other: substrate ATP, methionine 2 mM; pH 7.5; 37.0 °C
[8] = substrate: CSCC[C@H](N)C(=O)O; assay: purified protein, by the assay type; details: other: substrate methionine, ATP 2 mM; pH 7.5; 37.0 °C

Molecule: CSCC[C@H](N)C(=O)O [Methionine]
- kcat (P. aeruginosa MetRS [1]; substrate methionine): 37.2 s⁻¹
- Km (E. coli MetRS; E. coli MetRS with methionine): 21 µM
- kcat (E. coli MetRS; E. coli MetRS with methionine): 74 µM

Molecule: O=c1cc(-c2cc(O)c(O)c(O)c2)oc2cc(O)cc(O)c12 [hieracin]
- IC50 (P. aeruginosa MetRS [2]): 8.3 µM

Molecule: CC1(C)C=Cc2c(c3c(c4c(=O)c(-c5ccc(O)c(O)c5)coc24)OC(C)(C)CC3)O1 [Isopomiferin, isopomiferin]
- MIC (S. aureus (ATCC 29213)): 32 µg/mL (≈ 76.1 µM)
- MIC [3]: 16 µg/mL (≈ 38.1 µM)
- mode of inhibition (time-kill) (S. aureus; 0-24 h): bactericidal
- CFUs in time-kill (S. aureus; first six hours of growth): no CFUs were observed
- MIC [4]: Moderate activity
- MIC (E. faecalis (ATCC 29212)): 32 µg/mL (≈ 76.1 µM)
- competition with methionine for binding MetRS (P. aeruginosa MetRS [5]): not observed to compete
- competition with methionine for binding MetRS (P. aeruginosa MetRS [5]; listed as BM01C11): did not compete
- competition with ATP for binding MetRS (P. aeruginosa MetRS [5]): not observed to compete
- competition with ATP for binding MetRS (P. aeruginosa MetRS [5]; listed as BM01C11): did not compete
- form of inhibition (P. aeruginosa MetRS [5]; IC50 constant as ATP or methionine increased): non-competitive
- IC50 (P. aeruginosa MetRS [2]; aminoacylation, 0.1 μM MetRS, compound 200 to 0.4 μM): 70 µM
- mode of inhibition (time-kill) (H. influenzae; 0-24 h): bacteriostatic
- decrease of colony forming units compared to the control (H. influenzae; during 24 h): 2 to 5 log10 CFU
- CC50 relative to that of staurosporine [6]: 10,000 fold

Molecule: Nc1ncnc2c1ncn2[C@@H]1O[C@H](COP(=O)(O)OP(=O)(O)OP(=O)(O)O)[C@@H](O)[C@H]1O [ATP, Adenosine triphosphate]
- kcat (P. aeruginosa MetRS [1]; substrate ATP): 24.2 s⁻¹
- Km (E. coli MetRS; E. coli MetRS with ATP): 528 µM
- kcat (E. coli MetRS; E. coli MetRS with ATP): 74 µM

B1: P. aeruginosa MetRS (Pseudomonas aeruginosa PAO1) (protein)
chain: MSEPRKILVTSALPYANGSIHLGHMLEYIQTDMWVRFQKMRGNQAVYVCADDAHGSAIMLRAEREGITSEQLIDAVRAEHMGDFADFLVDFDNYHSTHSEENRELSSAIYLKLRDAGHIDTRPVTQYFDPEKQMFLADRFIKGTCPKCGTADQYGDNCEACGATYAPTELKDPKSAISGATPVLKESLHYFFKLPDFEAMLKQWTRSGALQESVANKLAEWLDSGLQQWDISRDAPYFGFEIPDAPGKYFYVWLDAPIGYMASFKNLCARRPELDFDAFWGKDSGAELYHFIGKDIVNFHALFWPAMLEGAGYRKPTALNVHGYLTVNGQKMSKSRGTFVKARTYLDHLDPEYLRYYYASKLGRGVEDLDLNLEDFVQKVNSDLVGKVVNIASRCAGFIHKGNAGVLVGADPAPELLAAFREAAPGIAEAYEARDFNRAMREIMALADRANAWIAEQAPWALAKQEGQQDKVQAVCGLGINLFRQLVIFLKPVLPKLAAAAEAFLNVAPLTWADHQTLLANHQLNPFQPLMTRIEPAKVEAMIEASKEDLAAASQPAGNGELVKEPIAAEIDFDAFAAVDLRIALIEKCEFVEGADKLLRLSLDIGDAKRNVFSGIKSAYPDPSALEGRLTLYVANLAPRKMKFGVSEGMVLAAGPGGEEIYLLSPDSGAKPGQRVK
- Km [7]: 515 µM
- kcat [7]: 24.2 s⁻¹
- kcat/Km [7]: 0.05 µM/s
- Km [8]: 35 µM
- kcat [8]: 37.2 s⁻¹
- kcat/Km [8]: 1.1 µM/s
